Data taken from ChEMBL document CHEMBL3867435, “Chemical Constituents of Mangifera indica and Their Antiausterity Activity against the PANC-1 Human Pancreatic Cancer Cell Line” (J Nat Prod, 2016).
The source made the active and inactive calls. No cut-off for these calls is given here.

Key:
[1] = (§1) Antiausteritic activity against human PANC1 cells in nutrient-deprived medium measured after 24 hrs by WST8 assay; type: functional, PANC-1
In short: (§2)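 PANC-1 (Riken BRC) kept in DMEM + 10% FBS, 37 °C, 5% CO2. Seeded 1.5 × 10^4/well, 24 h in fresh DMEM, washed twice with PBS. Serial dilutions then given in DMEM or in NDM (salts, MEM vitamins, 25 mM HEPES, pH 7.4, no glucose/amino acids/serum) for 24 h. Viability read with 10% WST-8 in DMEM, 3 h, A450, vs control and blank; mean of three wells.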

[2] = Cytotoxicity against human PANC1 cells in Dulbecco's modified Eagle medium measured after 24 hrs by WST8 assay; type: toxicity, cell-based; conditions: panc-1, 24 h; in short: as §2
PANC-1 [3] = test: as §1; type: functional; in short: as §2
PANC-1 [4] = test: Induction of morphological changes in human PANC1 cells in nutrient-deprived medium at 10 uM measured after 24 hrs by acridine orange/ethidium bromide-staining based fluorescence microscopy; type: functional, cell-based
In short: (§3)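 After 24 h attachment (1.5 × 10^4/well, DMEM or RPMI-1640), cells were PBS-washed twice and exposed 24 h to compound in NDM (NDM alone as control). EB/AO reagent added for 5 min. Imaged at 20× in fluorescent and phase-contrast modes: green (AO) marks live cells, red (EB) marks dead cells.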

PANC-1 [5] = test: Induction of morphological changes in human PANC1 cells in nutrient-deprived medium at 5 uM measured after 6 hrs by phase contrast microscopic method; type: functional, cell-based
In short: (§4)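 Cells (3.0 × 10^6) plated in 35 mm dishes and attached overnight in complete medium. Washed twice with PBS, then treated at 5 μM in NDM. Held in a stage-top incubator at 37 °C, 5% CO2, with phase-contrast images taken every 5 min for 48 h.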

PANC-1 [6] = test: Induction of morphological changes in human PANC1 cells in nutrient-deprived medium assessed as plasma membrane blebbing at 5 uM measured after 9 hrs by phase contrast microscopic method; type: functional, cell-based; in short: as §4
[7] = Induction of cell death in human PANC1 cells in nutrient-deprived medium at 5 uM up to 24 hrs by phase contrast microscopic method; type: functional, PANC-1
In short: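 PANC-1 cells from the Riken bank, grown in DMEM with 10% FBS, were plated at 3.0 × 10^6 per 35 mm dish and left to attach overnight in complete medium. After two PBS washes they were treated in nutrient-deprived medium (inorganic salts, 25 mM HEPES pH 7.4, MEM vitamins; no glucose, amino acids or serum). Cells were kept in a stage-top incubator at 37 °C and 5% CO2, with phase-contrast images every 5 min.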

PANC-1 [8] = test: Induction of cell death in human PANC1 cells in nutrient-deprived medium at 5 uM after 48 hrs by phase contrast microscopic method; type: functional, cell-based; in short: as §4
PANC-1 [9] = test: Inhibition of mobility in human PANC1 cells in nutrient-deprived medium at 5 uM measured after 6 hrs by phase contrast microscopic method; type: functional, cell-based; in short: as §4
PANC-1 [10] = test: Induction of cell death in human PANC1 cells in nutrient-deprived medium at 10 uM measured after 24 hrs by acridine orange/ethidium bromide-staining based fluorescence microscopy; type: functional; in short: as §3

SMILES | PC50 [1] [µM] | Activity [2] | also measured
COc1cc(O)c(C(=O)c2ccc(O)cc2)c(O)c1[C@@H]1O[C@H](CO)[C@@H](O)[C@H](O)[C@H]1O | >100 | Non-Toxic | 
CCCC/C=C\CCCCCCCCCCCC(=O)O[C@H]1CC[C@]23C[C@]24CC[C@]2(C)[C@@H]([C@H](C)CC/C=C(\C)C(=O)O)CC[C@@]2(C)[C@@H]4CC[C@H]3C1(C)C | 69.6 | Non-Toxic | 
C/C(=C\CC[C@@H](C)[C@H]1CC[C@@]2(C)[C@@H]3CC[C@H]4C(C)(C)C(=O)CC[C@@]45C[C@@]35CC[C@]12C)C(=O)O [MANGIFERONIC ACID] | >100 | Non-Toxic | 
C=C(CC[C@@H](C)[C@H]1CC[C@@]2(C)[C@@H]3CC[C@H]4C(C)(C)[C@@H](O)CC[C@@]45C[C@@]35CC[C@]12C)[C@@H](C)C(=O)OC | >100 | Non-Toxic | 
C=C(CC[C@@H](C)[C@H]1CC[C@@]2(C)[C@@H]3CC[C@H]4C(C)(C)C(=O)CC[C@@]45C[C@@]35CC[C@]12C)[C@@H](C)C(=O)O | 44.2 | Non-Toxic | 
COc1cc(O)c(C(=O)c2ccc(O)cc2)c(O)c1[C@@H]1O[C@H](CO)[C@@H](O)[C@H](O)[C@H]1OC(=O)c1ccc(O)cc1 | >100 | Non-Toxic | 
O=c1[nH]cc(F)c(=O)[nH]1 [FLUOROURACIL] | >200 |  | 
C=C(CC[C@@H](C)[C@H]1CC[C@@]2(C)[C@@H]3CC[C@H]4C(C)(C)[C@@H](OC(C)=O)CC[C@@]45C[C@@]35CC[C@]12C)C(C)C(=O)O (stereo not given in full) | 11 | Non-Toxic | Activity (PANC-1 [3]): Dose-dependent effect
C=C(CC[C@@H](C)[C@H]1CC[C@@]2(C)[C@@H]3CC[C@H]4C(C)(C)[C@H](O)CC[C@@]45C[C@@]35CC[C@]12C)[C@@H](C)C(=O)O | 4.8 | Non-Toxic | Activity (PANC-1 [3]): Dose-dependent effect; Activity (PANC-1 [4]): Active; Activity (PANC-1 [5]): Active; Activity (PANC-1 [6]): Active; Activity [7]: >50%; Activity (PANC-1 [8]): Active; inhibition (PANC-1 [9]): Active; Activity (PANC-1 [10]): Active
C=C(CC[C@@H](C)[C@H]1CC[C@@]2(C)[C@@H]3CC[C@H]4C(C)(C)C(=O)CC[C@@]45C[C@@]35CC[C@]12C)[C@@H](C)C(=O)OC | 22.8 | Non-Toxic | 
C[C@H](CC/C=C(\CO)C(=O)O)[C@H]1CC[C@@]2(C)[C@@H]3CC[C@H]4C(C)(C)[C@@H](O)CC[C@@]45C[C@@]35CC[C@]12C | 52.1 | Non-Toxic | 
Nc1ccn([C@@H]2O[C@H](CO)[C@@H](O)C2(F)F)c(=O)n1 [GEMCITABINE] | > 100 |  | 
COc1cc(O)c(C(=O)c2ccc(O)cc2)c(O[C@@H]2O[C@H](CO)[C@@H](O)[C@H](O)[C@H]2O)c1 [MAHKOSIDE A] | >100 | Non-Toxic | 
O=c1c2cc(O)c(O)cc2oc2cc(O)c([C@@H]3O[C@H](CO)[C@@H](O)[C@H](O)[C@H]3O)c(O)c12 [MANGIFERIN] | >100 | Non-Toxic | 
C/C(=C\CC[C@@H](C)[C@H]1CC[C@@]2(C)[C@@H]3CC[C@H]4C(C)(C)[C@@H](O)CC[C@@]45C[C@@]35CC[C@]12C)C(=O)O [MANGIFEROLIC ACID] | >100 | Non-Toxic | 
C/C(=C\C(O)C[C@@H](C)[C@H]1CC[C@@]2(C)[C@@H]3CC[C@H]4C(C)(C)C(=O)CC[C@@]45C[C@@]35CC[C@]12C)C(=O)O (stereo not given in full) | 32.3 | Non-Toxic | 
COc1cc(C[C@H]2C(=O)OC[C@@H]2Cc2ccc(OC)c(OC)c2)ccc1O [ARCTIGENIN] | 0.8 |  | 
C/C(=C\C(O)C[C@@H](C)[C@H]1CC[C@@]2(C)[C@@H]3CC[C@H]4C(C)(C)[C@@H](O)CC[C@@]45C[C@@]35CC[C@]12C)C(=O)O (stereo not given in full) | >100 | Non-Toxic | 
C=C(CC[C@@H](C)[C@H]1CC[C@@]2(C)[C@@H]3CC[C@H]4C(C)(C)[C@@H](O)CC[C@@]45C[C@@]35CC[C@]12C)C(C)CO (stereo not given in full) | >100 | Non-Toxic | 
C[C@H](CC/C=C(\CO)C(=O)O)[C@H]1CC[C@@]2(C)[C@@H]3CC[C@H]4C(C)(C)C(=O)CC[C@@]45C[C@@]35CC[C@]12C | >100 | Non-Toxic | 
COc1cc(O)c(C(=O)c2ccc(O)cc2)c(O)c1 | >100 | Non-Toxic | 
C=C(CC[C@@H](C)[C@H]1CC[C@@]2(C)[C@@H]3CC[C@H]4C(C)(C)[C@@H](O)CC[C@@]45C[C@@]35CC[C@]12C)[C@@H](C)C(=O)O | >100 | Non-Toxic | 
